Screening data from PubChem.
Rows were chosen to be rich in hits. Some 2.4% of all compounds tested hit in one or more screens of this group.
NTR1 ag – agonists of human neurotensin receptor NTR1; P30989; NTR1-U2OS beta-arrestin-GFP spot imaging, agonist mode; activation, % at 20 µM; 0.17% of 330,000 active; AID 493036;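 active = activation at or above 40% of the spot to cytoplasm intensity ratio, with at least 20 cells analyzed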;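 note: 0% = DMSO without peptide and 100% = 100 nM NTR1 peptide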
Target sequence (P30989 whole entry, looked up): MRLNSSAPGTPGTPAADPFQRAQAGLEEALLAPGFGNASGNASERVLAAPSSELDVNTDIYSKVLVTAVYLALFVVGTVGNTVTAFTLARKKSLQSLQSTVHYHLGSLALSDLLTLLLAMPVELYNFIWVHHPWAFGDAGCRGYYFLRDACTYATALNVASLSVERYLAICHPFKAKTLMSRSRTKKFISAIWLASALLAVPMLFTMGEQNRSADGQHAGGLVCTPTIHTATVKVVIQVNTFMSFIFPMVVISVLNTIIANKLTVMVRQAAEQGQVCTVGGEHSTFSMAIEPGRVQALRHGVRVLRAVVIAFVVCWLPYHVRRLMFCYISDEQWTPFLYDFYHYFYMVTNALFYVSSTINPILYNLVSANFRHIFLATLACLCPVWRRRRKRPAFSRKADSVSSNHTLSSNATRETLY
aDG glyco up – increases alpha dystroglycan glycosylation | Pro5-aDG cells, alpha-DG glycosylation AlphaScreen (IIH6); 0% Pro5, 100% B10-LARGE cell signal | activation, % at 10 µM | 0.22% of 360,000 active;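 active = activation of at least 8% versus controls, or a plate z-score of at least 8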;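 note: Pro5 are CHO cells carrying HIG-tagged alpha-DG that lacks glycosylation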
MC4R barr agon – human MC4R agonism via beta-arrestin; P32245; 0.98% of 360,000 active; AID 540308; U2OS MC4R beta-arrestin complementation, luminescence; percent of melanotan II response, DMSO zero; activation, % at 8.9 µM;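 active = activation above a per-plate cutoff, the mean activation of sample wells on that plate plus 3 SD, cut at about 8% in these data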
MC4R antag cAMP – human MC4R antagonism in cAMP assay | P32245 | MC4R-expressing cells, MTII-stimulated cAMP, LANCE TR-FRET | inhibition, % at 6.5 µM | 0.48% of 360,000 active;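 active = inhibition above its plate's cutoff, the mean of tested wells on that plate plus 3 SD, cut at about 29% in these data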;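 note: 0% = Melanotan II alone and 100% = Melanotan II plus saturating MCL0020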
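System – human MC4R-expressing U2OS cells · Also added – Melanotan II · Dosing – one concentration, 6.5 µM nominal · Timing – 30-min compound, 1-h challenge, 1-h detection, room temperature · Measured by – Eu-cAMP/anti-cAMP TR-FRET, emission 671 nm · Replicates – singlicate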
TbMetRS inhib – Trypanosoma brucei MetRS inhibition. purified T. brucei MetRS, ATP depletion, Kinase-Glo luminescence. inhibition, % at 11.9 µM. 0.4% of 360,000 active;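 active = inhibition above a per-plate cutoff of the control wells' mean inhibition plus 3 SD, cut at about 5.5% in these data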;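 note: 0% = DMSO wells median and 100% = median of wells with control inhibitor compound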
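Dosing: 11.9 µM single point; system: parasite MetRS enzyme; technique: luminescence of leftover ATP; times: 15 min enzyme-compound preincubation, 2 h reaction, 10 min detection, 25 °C; replicates: each compound tested once; read-out basis: percent inhibition relative to median high and low control wells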
TAG inh – reduces triacylglycerol accumulation in H9c2 cells; Nile Red lipid (TAG) fluorescence; cells loaded with 200 µM oleic acid; inhibition, % at 12.5 µM; 0.66% of 230,000 active; AID 651582;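 active = pattern-corrected inhibition of lipid staining of at least 50% with the nuclear-stain viability signal not falling by more than 50%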;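 note: 0% = DMSO wells and 100% = triacsin C control wells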
The depositor's hits bear a star.

`Cc1ccc(N(C(=O)C(F)(F)F)C(C(=O)NC2CCCCC2)c2cccs2)cc1` (centres undefined) gave NTR1 ag 2, aDG glyco up 0, MC4R barr agon 15*, MC4R antag cAMP 11 and TbMetRS inhib 0.
O=C(NCCNS(=O)(=O)c1cccc(C(F)(F)F)c1)c1cc(OCC(F)(F)F)ccc1OCC(F)(F)F was read as NTR1 ag -1, aDG glyco up 1, MC4R barr agon 28*, MC4R antag cAMP 3, TbMetRS inhib 0 and TAG inh 0.
For C#CCN(CC(=O)OCC)S(=O)(=O)CCNC1CC1 the results were aDG glyco up 0 and TbMetRS inhib 0.
For N=c1n(CCN2CCCCC2)c2ccccc2n1CC(=O)c1ccc(Cl)c(Cl)c1 the results were NTR1 ag 9, aDG glyco up 5.4*, MC4R barr agon 2, MC4R antag cAMP 10, TbMetRS inhib -1 and TAG inh 46.
CN(C)c1ccc(NS(=O)(=O)c2ccc(Cl)cc2)cc1 was read as NTR1 ag 0, aDG glyco up 0, MC4R barr agon 0, MC4R antag cAMP 13 and TbMetRS inhib 1.
O=C(CSc1nnc(-c2ccccc2)c(-c2ccccc2)n1)NCc1ccco1 was read as NTR1 ag 0, aDG glyco up 1, MC4R barr agon 0, MC4R antag cAMP 0, TbMetRS inhib -1 and TAG inh 4.
`O=C1NC[C@@H](CCCCN2CCN(Cc3ccccc3)C(=O)C2=O)N(CCC2CCCCC2)C1=O` gave aDG glyco up 0 and TbMetRS inhib -1.
`COc1ccc(/C=C\C(=O)O[C@@H]2C(O)C(O[C@@H]3OC(C)[C@H](O[C@@H]4OCC(O[C@H]5O[C@H](CO)[C@@H](O)C(O)C5O)C(O)C4O)C(O)C3O)[C@H](OC(=O)[C@]34CCC(C)(C)C[C@@H]3C3=CCC5[C@@]6(C)CC(O)C(O[C@@H]7OC(CO)C(O)[C@H](O)[C@H]7O)[C@@](C)(C(=O)O)C6CC[C@@]5(C)[C@]3(CO)CC4)O[C@H]2C)cc1` (some centres undefined) gave NTR1 ag 12, aDG glyco up 1, MC4R barr agon -1, MC4R antag cAMP 66*, TbMetRS inhib 0 and TAG inh -24.
Screening CN1CCC(Oc2ccc(Sc3ccccc3)cc2)CC1 returned NTR1 ag 1, aDG glyco up 2, MC4R barr agon 0, MC4R antag cAMP -1 and TbMetRS inhib 0.
Screening O=C(CSc1ccccc1)Nc1ccc(-c2nc3ccccc3[nH]2)cc1 returned NTR1 ag 0, aDG glyco up 0, MC4R barr agon 11*, MC4R antag cAMP 13 and TbMetRS inhib 3.
`O=[N+]([O-])c1ccc(C[n+]2cccc3c4ccccc4ccc32)cc1` gave NTR1 ag -1, aDG glyco up 0, MC4R barr agon 0, MC4R antag cAMP 12, TbMetRS inhib 2 and TAG inh -17.
For Cc1cccc(C)c1NC(=O)c1cccc(COc2cc(Cl)ccc2Cl)c1 the results were NTR1 ag 1, aDG glyco up 0, MC4R barr agon 12*, MC4R antag cAMP -4, TbMetRS inhib -1 and TAG inh -5.
Screening O=NN(CCCl)C(=O)NCC1=C[N+](=O)CC=C1 returned aDG glyco up 0 and TbMetRS inhib -1.
CC(C)NC(=O)C1(C)CN(S(C)(=O)=O)CC(=O)N1CC(F)(F)F (centres undefined) was read as aDG glyco up 0 and TbMetRS inhib 0.
CSc1ncccc1C(=O)OCC(=O)NC1CC1 was read as NTR1 ag 1, aDG glyco up 0, MC4R barr agon -1, MC4R antag cAMP 0, TbMetRS inhib 0 and TAG inh 0.
CC(=O)Nc1cc(-c2cccc(C(=O)N(C)C)c2)cn2c(-c3cccc(C(=O)N(C)C)c3)cnc12 was read as aDG glyco up 0, MC4R barr agon 1, MC4R antag cAMP 17, TbMetRS inhib 0 and TAG inh 4.
`c1ccc2sc(-n3cc(C4CCCCC4)nn3)nc2c1` gave aDG glyco up 2 and TbMetRS inhib 0.
`C=CCOc1c(/C=N\NC(N)=O)cccc1OC` gave NTR1 ag 1, aDG glyco up 0, MC4R barr agon 0, MC4R antag cAMP 24, TbMetRS inhib 0 and TAG inh 1.
For O=C(Nc1ncc(Cc2ccc(SC(F)F)cc2)s1)c1ccc(OC(F)F)cc1 the results were NTR1 ag 6, aDG glyco up 0, MC4R barr agon 33*, MC4R antag cAMP 11, TbMetRS inhib -1 and TAG inh 20.
`O=S(=O)(Nc1ccc(O)c2ccccc12)c1cccs1` gave NTR1 ag -1, aDG glyco up 2.7*, MC4R barr agon -3, MC4R antag cAMP 12 and TbMetRS inhib 1.
For Cc1ccc(NC(=O)Nc2nnc(Cc3ccc([N+](=O)[O-])cc3)s2)cc1 the results were NTR1 ag 1, aDG glyco up 0, MC4R barr agon 9.3*, MC4R antag cAMP -10 and TbMetRS inhib -2.
For CN(C)c1ccc(S(=O)(=O)c2ccc(Cl)cc2)cc1 the results were NTR1 ag 0, aDG glyco up 0, MC4R barr agon 8.3*, MC4R antag cAMP -5, TbMetRS inhib -1 and TAG inh -15.
Screening Cc1ccc(N2C(=O)C3Sc4[nH]c(=O)sc4C(c4ccccc4)C3C2=O)cc1 (centres undefined) returned NTR1 ag 3, aDG glyco up 0, MC4R barr agon -1, MC4R antag cAMP 8, TbMetRS inhib 0 and TAG inh 3.
For CCN(CC)C(=O)c1cccc(-c2csc(C(NC(C)=O)c3cccc(OC)c3)n2)c1 (centres undefined) the results were aDG glyco up 0, MC4R barr agon -1, MC4R antag cAMP -1, TbMetRS inhib 0 and TAG inh -16.
Screening CC(C)=CCC/C(C)=C/CNC(=O)C[C@H]1C[C@H](C(=O)N2CCOCC2)[C@@]2(CCC3CCCC3)c3[nH]c4cc(-c5ccco5)ccc4c3CCN2C1=O returned NTR1 ag 7, aDG glyco up 1, MC4R barr agon 0, MC4R antag cAMP 13, TbMetRS inhib 0 and TAG inh 62*.
O=C(CCCCCn1c(=S)[nH]c2ccc(N3CCOCC3)cc2c1=O)NCc1ccccc1Cl was read as NTR1 ag 9, aDG glyco up 0, MC4R barr agon 5, MC4R antag cAMP 7, TbMetRS inhib 0 and TAG inh -22.
O=C(OCc1ccc(Br)cc1)c1cnc(Cl)c(Cl)c1 was read as NTR1 ag 14, aDG glyco up 0, MC4R barr agon -2, MC4R antag cAMP 33* and TbMetRS inhib -1.
CCC(=O)Nc1ccc2c(c1)Cc1cc(NC(=O)CC)ccc1-2 was read as NTR1 ag 0, aDG glyco up 0, MC4R barr agon -2, MC4R antag cAMP 3 and TbMetRS inhib 0.
`CCN(CC)CCNC(=O)C(=O)Nc1ccc2c(c1)N(S(=O)(=O)c1cccs1)CCC2` gave NTR1 ag 1, aDG glyco up 0, MC4R barr agon -1, MC4R antag cAMP 9, TbMetRS inhib 0 and TAG inh 9.
